Values joined by “and” are separate entries in the source; they are usually repeats but may differ in a detail not shown here. Identical values can stand only once. Active and inactive are the calls of the source.
How the values were obtained:
Mus musculus [1] = test: Tested for analgesic activity using writhing test in mice at 20 mg/kg upon subcutaneous administration; assay type: functional; conditions: sc
Mus musculus [2] = test: Tested for antagonistic activity using Straub tail test in mice at 20 mg/kg upon subcutaneous administration; assay type: functional; conditions: sc
Mus musculus [3] = organism: Mus musculus; test: Maximum percent analgesia using tail flick test in mice; assay type: functional
In short: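 Young male Swiss mice (ca. 35 g) restrained in cylinders, with the tail exposed to 54 °C water. Reaction time (shorter of a pair) taken pre-dose and every 15 min to 2 h. Naive non-responders under 2.2 s excluded; 5 s cutoff. Dosed ip at 20 mg/kg in propylene glycol or water, 9–11 mice per group. […] Analgesia defined as PRT >2.6 s; the value is the peak percentage of analgesic mice at any time point.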

Mus musculus [4] = test: Tested for antagonistic activity using Straub tail test in mice at 20 mg/kg upon subcutaneous administration; Inactive; assay type: functional, organism-based; parameters: dose 20 mg/kg
Mus musculus [5] = test: Tested for analgesic activity using writhing test in mice at 20 mg/kg upon subcutaneous administration; Inactive; assay type: functional, organism-based; parameters: dose 20 mg/kg

Compound	ED50 (Mus musculus [1]) [mg/kg]	ED50 (Mus musculus [2]) [mg/kg]	Analgesia (Mus musculus [3])	ED50 (Mus musculus [4])	ED50 (Mus musculus [5])
COc1ccc2c3c1OC1C(=O)CCC4(Nc5ccccc5)C(C2)N(C)CCC314 (centres undefined)	1.04	> 40	10%		
COc1ccc2c3c1OC1C(=O)CCC4(Nc5ccc(F)cc5)C(C2)N(CC2CC2)CCC314 (centres undefined)	~25	~5	32%		
COc1ccc2c3c1OC1C(=O)C=CC4(N(O)c5ccc(F)cc5)C(C2)N(CC2CC2)CCC314 (centres undefined)	~40	12	32%		
COc1ccc2c3c1OC1C(=O)CCC4(Nc5ccc(F)cc5)C(C2)N(C)CCC314 (centres undefined)	0.76	> 40	10%		
COc1ccc2c(c1O)C13CCN(CC4CC4)C(C2)C12C=CC(=O)C3ON2c1ccc(F)cc1 (centres undefined)	~31	> 40	20%		
COc1ccc2c3c1OC1C(=O)CCC4(Nc5ccccc5)C(C2)N(CC2CC2)CCC314 (centres undefined)	~40	~10.5	10%		
COc1ccc2c3c1OC1C(=O)C=CC4(N(O)c5ccccc5)C(C2)N(CC2CC2)CCC314 (centres undefined)	> 40	~7	32%		
CN1CC[C@]23c4c5ccc(O)c4O[C@H]2[C@@H](O)C=C[C@H]3[C@H]1C5 [MORPHINE]	0.26		80%	inactive	
COc1ccc2c3c1OC1C(=O)C=CC4(N(O)c5ccc(F)cc5)C(C2)N(C)CCC314 (centres undefined)	0.71	> 40	30%		
COc1ccc2c(c1O)C13CCN(CC4CC4)C(C2)C12C=CC(=O)C3ON2c1ccccc1 (centres undefined)	> 40	> 40	20%		
COc1ccc2c3c1OC1C(=O)C=CC4(N(O)c5ccccc5)C(C2)N(C)CCC314 (centres undefined)	1.45	> 20	20%		
C=CCN1CC[C@]23c4c5ccc(O)c4O[C@H]2C(=O)CC[C@@]3(O)[C@H]1C5 [NALOXONE]			32%		inactive
COc1ccc2c(c1O)C13CCN(C)C(C2)C12C=CC(=O)C3ON2c1ccccc1 (centres undefined)	1.87	> 40	50%		
COc1ccc2c(c1O)C13CCN(C)C(C2)C12C=CC(=O)C3ON2c1ccc(F)cc1 (centres undefined)	2.53	> 40	90%		
COc1ccc2c3c1OC1C(=O)C=CC4(NO)C(C2)N(C)CCC314 (centres undefined)	5	> 20	10% and 20%		

Source: ChEMBL document CHEMBL1121464, “14-(Arylhydroxyamino)codeinones and derivatives as analgetics and antagonists” (1980)
